Assay results from different studies.

| SMILES | target or system | test | system | conditions | measurement | result |
| --- | --- | --- | --- | --- | --- | --- |
| O=c1[nH]c2scc(-c3ccccc3)c2c(=O)n1O | Human betaherpesvirus 5 | viral replication, inhibitor |  | 10 µM, 7 days | inhibition | -3.4% |
| CO[C@H]1/C=C/O[C@@]2(C)Oc3c(C)c(O)c4c(O)c(c(/C=N/N5CCN(C)CC5)c(O)c4c3C2=O)NC(=O)/C(C)=C\C=C\[C@H](C)[C@H](O)[C@@H](C)[C@@H](O)[C@@H](C)[C@H](OC(C)=O)[C@@H]1C | Mycobacterium tuberculosis | microbial growth | ERDMAN |  | IC50 | 31 nM |
| COc1ccc2c3c1O[C@H]1C(=O)CC[C@@]4(O)[C@@H](C2)N(C)CC[C@]314 |  | thermal pain | rat | intraperitoneal | ED50 | 2.67 mg/kg |
| CCN1CCc2c(sc3[nH]c(=O)n(O)c(=O)c23)C1 | Human betaherpesvirus 5 | viral replication, inhibitor |  | 10 µM, 7 days | inhibition | -4.8% |
| NNC(=O)c1ccncc1 | Mycobacterium tuberculosis | microbial growth |  |  | IC50 | 120 nM |
| CN1CC[C@]23c4c5ccc(O)c4O[C@H]2[C@@H](O)C=C[C@H]3[C@H]1C5 |  | thermal pain | rat | intraperitoneal | ED50 | 7.63 mg/kg |
| CCOC(=O)C1=C(N)N(c2ccc(C(=O)OCC)cc2)C(O)=C(C#N)C12C(=O)Nc1ccccc12 (centres unmarked) | HepG2 | cell growth or viability, MTT |  | 3.125 µM, 24 h | viability | 74.5% |
| CCCCCCC#Cc1cncc(-c2nnc(Sc3ccc([N+](=O)[O-])cc3[N+](=O)[O-])n2C)c1 | Mycobacterium tuberculosis | microbial growth | ERDMAN |  | IC90 | 1200 nM |
| O=C1c2ccccc2C(c2ccccc2)C(=O)N1O (centres unmarked) | Human betaherpesvirus 5 | viral replication, inhibitor |  | 10 µM, 7 days | inhibition | 23% |
| Nc1ncnc2c([C@@H]3N[C@H](CO)[C@@H](O)[C@H]3O)c[nH]c12 | human respiratory syncytial virus | viral replication, inhibitor | MA104 | 28.4 µM | inhibition | 102% |
| O=c1[nH]c2cc(-c3ccc(Cl)cc3)sc2c(=O)n1O | Human betaherpesvirus 5 | viral replication, inhibitor |  | 10 µM, 7 days | inhibition | 70% |
| Nc1nc(O)c2ncn(COC(CO)CO)c2n1 | Human betaherpesvirus 5 | viral replication, inhibitor | HFF |  | EC50 | 1600 nM |
| CCCCCCC#Cc1cncc(-c2nnc(SCc3ccc(Cl)cc3)n2C)c1 | Mycobacterium tuberculosis | microbial growth |  |  | IC50 | 850 nM |
| N.N.[Cl][Pt][Cl] | CCD-18Co | cell growth or viability, MTS |  | 72 h | IC50 | 64000 nM |
